Activity calls are given as the source filed them. The calls are words filed in the database; no cut-off is given here.

By T/C is commonly meant the result in the treated group divided by that in the control group, in per cent.

The subject of test [1] is HepG2. In words: Cell cycle arrest in human HepG2 cells assessed as accumulation at G1-phase at 8 uM after 48 hrs by propidium iodide staining based flow cytometry (reference value: 50.47%). It counts as functional. In general terms: A flow cytometer gives signals particle by particle.
Test [2] relates to HepG2. Kind of test: Cell cycle arrest in human HepG2 cells assessed as accumulation at S-phase at 8 uM after 48 hrs by propidium iodide staining based flow cytometry (reference value: 30.49%). It counts as functional.
Test [3] deals with HepG2. In words: Cell cycle arrest in human HepG2 cells assessed as accumulation at G2-phase at 10 uM after 48 hrs by propidium iodide staining based flow cytometry (reference value: 19.04%). It counts as functional.
Test [4] deals with HepG2. Kind of test: Cell cycle arrest in human HepG2 cells assessed as accumulation at S-phase at 10 uM after 48 hrs by propidium iodide staining based flow cytometry (reference value: 30.49%). It counts as functional.
The test system of test [5] is HepG2. In words: Downregulation of Cyclin-B1 protein expression in human HepG2 cells at 6 to 10 uM after 12 hrs by Western blot analysis. Type of test: functional, cell-based.
For test [6], the system named is HepG2. Kind of test: Upregulation of p27 protein expression in human HepG2 cells at 6 to 10 uM after 12 hrs by Western blot analysis. Type of test: functional, cell-based. In short, it runs like this:
(§1)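 HepG2 cell lysates after compound treatment analyzed by western blot for the target protein, compared with untreated negative control.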
Background: A western blot detects proteins with antibodies after separation by electrophoresis.

Test [7] deals with HepG2. In words: Induction of apoptosis in human HepG2 cells assessed as membrane blebbing at 6 to 10 uM after 12 hrs by acridine orange/ethidium bromide staining based fluorescence microscopic method. Type of test: functional, cell-based. Put shortly:
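HepG2 cells stained with acridine orange/ethidium bromide and examined by fluorescence microscopy; nuclei scored as yellow/green or orange, with pycnosis, membrane blebbing and cell budding taken as apoptotic morphology.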

Test [8] has as its system HepG2. In words: Induction of apoptosis in human HepG2 cells assessed as cell budding at 6 to 10 uM after 12 hrs by acridine orange/ethidium bromide staining based fluorescence microscopic method. It counts as functional.
Test [9] has as its system HepG2. Kind of test: Induction of apoptosis in human HepG2 cells assessed as live cells at 6 uM after 24 hrs by Annexin V-FITC/ propidium iodide staining based flow cytometry (reference value: 91.31%). Type of test: functional.
In test [10] the test system is HepG2. In words: Induction of apoptosis in human HepG2 cells assessed as late apoptotic cells at 6 uM after 24 hrs by Annexin V-FITC/ propidium iodide staining based flow cytometry (reference value: 1.91%). It counts as functional.
For test [11], the system named is HepG2. In words: Induction of apoptosis in human HepG2 cells assessed as live cells at 8 uM after 24 hrs by Annexin V-FITC/ propidium iodide staining based flow cytometry (reference value: 91.31%). It counts as functional.
Test [12] relates to HepG2. Kind of test: Induction of apoptosis in human HepG2 cells assessed as live cells at 10 uM after 24 hrs by Annexin V-FITC/ propidium iodide staining based flow cytometry (reference value: 91.31%). Type of test: functional.
Test [13] has as its system HepG2. Kind of test: Induction of apoptosis in human HepG2 cells assessed as early apoptotic cells at 10 uM after 24 hrs by Annexin V-FITC/ propidium iodide staining based flow cytometry (reference value: 6.5%). Type of test: functional.
In test [14] the test system is HepG2. In words: Induction of apoptosis in human HepG2 cells assessed as late apoptotic cells at 10 uM after 24 hrs by Annexin V-FITC/ propidium iodide staining based flow cytometry (reference value: 1.91%). Type of test: functional.
The subject of test [15] is HepG2. In words: Induction of ROS in human HepG2 cells at 6 to 10 uM by DAPI staining based fluorescence microscopic method. Type of test: functional, cell-based.
Test [16] has as its system HepG2. In words: Induction of ROS in human HepG2 cells at 6 to 10 uM by DCFH-DA staining based fluorescence microscopic method. Type of test: functional, cell-based.
Test [17] has as its system HepG2. In words: Downregulation of Bcl2 protein expression in human HepG2 cells at 6 to 10 uM after 12 hrs by Western blot analysis. It counts as functional, cell-based.
For test [18], the system named is HepG2. Kind of test: Induction of mitochondrial cytochrome-c release in to cytotol in human HepG2 cells at 6 to 10 uM after 12 hrs by Western blot analysis. It counts as functional, cell-based.
Test [19] deals with HepG2. In words: Upregulation of caspase-9 protein expression in human HepG2 cells at 6 to 10 uM after 12 hrs by Western blot analysis. Type of test: functional, cell-based. Put shortly: as §1
Test [20] relates to Mus musculus. Kind of test: Upregulation of PARP protein expression in tumor tissues of Balb/c nude mouse xenografted with human NCI-H460 cells at 25 to 50 mg/kg, ip bid for 13 days measured on day 14 by Western blot analysis. Type of test: functional, organism-based. Put shortly: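 Tumors from NCI-H460 xenografted BALB/c nude mice (25 or 50 mg/kg, vehicle 5% DMSO in saline) collected at day 14; protein levels in tumor tissue determined by western blot versus vehicle control.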

Test [21] concerns Mus musculus. Kind of test: Upregulation of APAF-1 protein expression in tumor tissues of Balb/c nude mouse xenografted with human NCI-H460 cells at 25 to 50 mg/kg, ip bid for 13 days measured on day 14 by Western blot analysis. Type of test: functional, organism-based. Background: In xenograft studies the graft and the host belong to different species.
Test [22] deals with Mus musculus. In words: Upregulation of Bax protein expression in tumor tissues of Balb/c nude mouse xenografted with human Bel7404 cells at 25 to 50 mg/kg, ip bid for 20 days measured on day 21 by Western blot analysis. Type of test: functional, organism-based.
In test [23] the test system is BEL-7404 tumor cell line. In words: Antitumor activity against human Bel7404 cells xenografted in Balb/c nude mouse assessed as relative tumor volume increment rate at 50 mg/kg, ip bid for 20 days measured on day 21 post last dose relative to control. Type of test: functional.
Test [24] relates to BEL-7404 tumor cell line. In words: Antitumor activity against human Bel7404 cells xenografted in Balb/c nude mouse assessed as relative tumor volume increment rate at 25 mg/kg, ip bid for 20 days measured on day 21 post last dose relative to control. Type of test: functional.
The test system of test [25] is BEL-7404 tumor cell line. In words: Antitumor activity against human Bel7404 cells xenografted in Balb/c nude mouse assessed as tumor growth inhibition at 25 mg/kg, ip bid for 20 days measured on day 21 post last dose relative to control. Type of test: functional. Particulars: BEL-7404, ip, read-out: TGI.
The subject of test [26] is BEL-7404 tumor cell line. In words: Antitumor activity against human Bel7404 cells xenografted in Balb/c nude mouse assessed as tumor growth inhibition at 50 mg/kg, ip bid for 20 days measured on day 21 post last dose relative to control. It counts as functional. Particulars: BEL-7404, ip, read-out: TGI.
In test [27] the test system is BEL-7404 tumor cell line. In words: Antitumor activity against human Bel7404 cells xenografted in Balb/c nude mouse assessed as induction of necrosis at 25 to 50 mg/kg, ip for 20 days measured on day 21 post last dose by hematoxylin and eosin staining based microscopic method. It counts as functional, organism-based.
The test system of test [28] is BEL-7404 tumor cell line. Kind of test: Cell cycle arrest in human Bel7404 cells assessed as accumulation at G1-phase at 9 uM after 48 hrs by propidium iodide staining based flow cytometry (reference value: 59.16%). It counts as functional.
The test system of test [29] is BEL-7404 tumor cell line. In words: Cell cycle arrest in human Bel7404 cells assessed as accumulation at G2-phase at 9 uM after 48 hrs by propidium iodide staining based flow cytometry (reference value: 18.84%). It counts as functional.
Test [30] has as its system Mus musculus. In words: Effect on caspase-3 protein expression in tumor tissues of Balb/c nude mouse xenografted with human Bel7404 cells at 25 to 50 mg/kg, ip bid for 20 days measured on day 21 by Western blot analysis. It counts as functional, organism-based.
The subject of test [31] is Mus musculus. Kind of test: Downregulation of caspase-9 protein expression in tumor tissues of Balb/c nude mouse xenografted with human Bel7404 cells at 25 to 50 mg/kg, ip bid for 20 days measured on day 21 by Western blot analysis. Type of test: functional, organism-based.
Test [32] deals with Mus musculus. Kind of test: Downregulation of PARP protein expression in tumor tissues of Balb/c nude mouse xenografted with human Bel7404 cells at 25 to 50 mg/kg, ip bid for 20 days measured on day 21 by Western blot analysis. It counts as functional, organism-based.

With `O=c1[nH]c2ccccc2cc1-c1nc2cc(Cl)ccc2[nH]1`, the Activity with HepG2 [1] is 31.1%; in the test on HepG2 [2], 29.19%; with HepG2 [3], 49.1%; in the test on HepG2 [4], 27.24%; with HepG2 [9], 68.62%; in the test with HepG2 [10], 10.4%. Also, the Activity was 53.37% in the test with HepG2 [11], 37.3% in the test on HepG2 [12], 45.57% in the test on HepG2 [13] and 16.68% in the test on HepG2 [14]. In addition, the result in the test with HepG2 [5], with HepG2 [6], in the test with HepG2 [7], with HepG2 [8], in the test on HepG2 [15] and with HepG2 [16] was Active. The result with HepG2 [17], with HepG2 [18], in the test on HepG2 [19], with Mus musculus [20] and in the test with Mus musculus [21] was Active.

Consider `O=c1[nH]c2cc3c(cc2cc1-c1nc2cc(Cl)ccc2[nH]1)OCO3`, for which the outcome in the test on Mus musculus [22] and in the test on Mus musculus [30] was inactive. Further, the T/C in the test on BEL-7404 tumor cell line [23] was 44.8%; with BEL-7404 tumor cell line [24], 51.5%. In the test on BEL-7404 tumor cell line [25], the inhibition in vivo at 25 mg/kg came out at 41.2%. For the same molecule, the inhibition in vivo at 50 mg/kg in the test on BEL-7404 tumor cell line [26] amounted to 44.9%. The result in the test with BEL-7404 tumor cell line [27], in the test with Mus musculus [31] and in the test with Mus musculus [32] was Active. For the same molecule, the Activity is 45.76% in the test on BEL-7404 tumor cell line [28] and 30.58% in the test with BEL-7404 tumor cell line [29].

Source of the values: ChEMBL document CHEMBL4270594, “Design, synthesis and pharmacological evaluation of new 3-(1H-benzimidazol-2-yl)quinolin-2(1H)-one derivatives as potential antitumor agents” (Eur J Med Chem, 2018).
